Test [1] concerns the target Cannabinoid receptor 1 (Homo sapiens) (UniProt P21554). Nature of the test: Antagonist activity at human CBR1 assessed as [35S]GTPgammaS binding at 10 uM by radiometric assay relative to control. The arrangement: scale not given: the % may be the effect or the level left. For orientation: GTPγS resists hydrolysis and so accumulates on activated G proteins.
In test [2] the target is T1, G-protein coupled receptor 55 (Homo sapiens, UniProt Q9Y2T6). Nature of the test: Agonist activity at human GPR55 expressed in CHOK1 cells at 10 uM by pathHunter beta-arrestin assay relative to LPI. It counts as cell-based. To be noted: CHO-K1. The gist of the method:
(§1)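 PathHunter eXpress GPR55 CHO-K1 β-arrestin kit run per the kit protocol, compounds screened at 10 μM. Luminescence read and expressed as percentage of the signal from bovine liver LPI at 1 μM. Mean with range of two experiments, each done in duplicate.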

In test [3] the target is Cannabinoid receptor 2 (Homo sapiens) (UniProt P34972). Nature of the test: Agonist activity at CBR2 (unknown origin) assessed as [35S]GTPgammaS binding at 10 uM by […] assay relative to control. It counts as functional.
Test [4] concerns the target T1, G-protein coupled receptor 55. Nature of the test: Agonist activity at human GPR55 expressed in HEK293 cells assessed as calcium signalling by fura 2-based digital epifluorescence microscopy. It counts as functional, cell-based. The essentials:
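HEK293 cells stably expressing GPR55, grown on poly-L-lysine coated glass coverslips and serum-starved overnight. Compounds applied by bath perfusion in HEPES-buffered saline at 30-32 °C. Single-cell fura 2 ratiometric imaging (350/380 nm) every 5 s. Peak responses pooled from 24 cells (12 random cells from each of two experiments) per concentration; EC50 with 95% CI from concentration-response curves. ARA-LPI used as reference agonist.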

The target of test [5] is T2, Fatty-acid amide hydrolase 1 (Homo sapiens) (UniProt O00519).
T2 sequence (whole entry): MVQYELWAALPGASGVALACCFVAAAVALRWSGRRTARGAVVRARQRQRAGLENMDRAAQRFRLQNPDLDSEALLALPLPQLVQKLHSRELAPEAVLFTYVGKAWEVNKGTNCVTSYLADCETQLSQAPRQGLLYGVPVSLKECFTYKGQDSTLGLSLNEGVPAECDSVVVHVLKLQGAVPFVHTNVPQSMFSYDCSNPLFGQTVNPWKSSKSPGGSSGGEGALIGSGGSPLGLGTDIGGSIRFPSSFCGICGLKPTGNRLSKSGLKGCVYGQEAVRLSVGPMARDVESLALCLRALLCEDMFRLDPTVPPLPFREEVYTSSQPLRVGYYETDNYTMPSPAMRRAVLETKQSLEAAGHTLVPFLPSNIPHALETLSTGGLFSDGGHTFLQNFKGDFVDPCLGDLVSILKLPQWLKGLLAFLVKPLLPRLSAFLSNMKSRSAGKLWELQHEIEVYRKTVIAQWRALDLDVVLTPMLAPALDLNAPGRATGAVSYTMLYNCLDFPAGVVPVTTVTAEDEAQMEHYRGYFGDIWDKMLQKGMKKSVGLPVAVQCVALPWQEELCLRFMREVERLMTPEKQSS
Put plainly: Inhibition of human FAAH expressed in African green monkey COS-7 cell membranes using [3H]-AEA as substrate assessed as residual activity at 10 uM preincubated for 10 mins followed by substrate addition measured after 10 mins by liquid scintillation counting analysis relative to control. The essentials:
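Membranes of COS-7 cells overexpressing hFAAH, 1 μg protein per incubation. Substrate 20 μM AEA including 10 nM [3H]AEA (60 Ci/mmol). Compounds tested at 10 μM.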

Test [6] addresses T3, Lysophosphatidylserine lipase ABHD12 (Homo sapiens) (UniProt Q8N2K0).
T3 sequence (whole entry): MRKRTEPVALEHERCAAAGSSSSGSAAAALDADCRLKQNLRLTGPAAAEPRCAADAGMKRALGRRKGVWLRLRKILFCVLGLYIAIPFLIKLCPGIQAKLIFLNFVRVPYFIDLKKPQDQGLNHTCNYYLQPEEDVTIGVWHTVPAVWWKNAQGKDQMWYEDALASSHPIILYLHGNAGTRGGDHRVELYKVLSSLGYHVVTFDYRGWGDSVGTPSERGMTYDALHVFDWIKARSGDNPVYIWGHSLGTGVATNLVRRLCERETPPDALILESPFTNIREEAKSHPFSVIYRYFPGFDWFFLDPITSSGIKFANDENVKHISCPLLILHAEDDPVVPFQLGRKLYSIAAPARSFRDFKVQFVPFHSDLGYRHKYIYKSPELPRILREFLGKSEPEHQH
Put plainly: Inhibition of human ABHD12 expressed in […] cells using 2-AG as substrate assessed as glycerol liberation at 1 uM preincubated for 30 mins followed by 2-AG addition measured for 90 mins by fluorescent glycerol assay relative to control. The format is cell-based. The arrangement: scale not given: the % may be the effect or the level left. The gist of the method: (§2)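 Lysates of HEK293 cells transiently overexpressing hABHD6 or hABHD12, 0.3 μg protein/well. Pretreated 30 min with DMSO or compound, then 2-AG added (12.5 μM final). Glycerol release coupled enzymatically to H2O2-dependent resorufin formation; fluorescence (ex 530/em 590 nm) followed kinetically for 90 min.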

Test [7] has as its target T1, G-protein coupled receptor 55. Nature of the test: Agonist activity at human GPR55 expressed in CHOK1 cells at 10 uM by pathHunter beta-arrestin assay relative to control. It counts as cell-based. To be noted: CHO-K1. The gist of the method: as §1
Test [8] addresses T4, Monoglyceride lipase (Homo sapiens) (UniProt Q99685).
T4 sequence (whole entry): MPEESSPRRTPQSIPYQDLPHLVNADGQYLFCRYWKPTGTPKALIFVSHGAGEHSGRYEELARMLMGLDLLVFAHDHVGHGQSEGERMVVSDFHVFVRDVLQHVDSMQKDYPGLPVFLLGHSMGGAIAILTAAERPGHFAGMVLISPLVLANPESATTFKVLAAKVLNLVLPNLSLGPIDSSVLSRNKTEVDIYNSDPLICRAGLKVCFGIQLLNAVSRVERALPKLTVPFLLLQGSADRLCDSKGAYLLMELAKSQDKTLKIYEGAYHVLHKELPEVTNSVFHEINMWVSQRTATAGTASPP
Nature of the test: Inhibition of human MGL expressed in […] cells using 2AG as substrate assessed as residual activity at 10 uM preincubated for 10 mins followed by substrate addition measured after 10 mins by HPLC analysis. It counts as cell-based. The essentials: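 Lysates of HEK cells overexpressing hMGL, 2.5 μg protein per incubation, substrate at 50 μM. Compounds tested at 10 μM.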

The target of test [9] is T5, Monoacylglycerol lipase ABHD6 (Homo sapiens) (UniProt Q9BV23).
T5 sequence (whole entry): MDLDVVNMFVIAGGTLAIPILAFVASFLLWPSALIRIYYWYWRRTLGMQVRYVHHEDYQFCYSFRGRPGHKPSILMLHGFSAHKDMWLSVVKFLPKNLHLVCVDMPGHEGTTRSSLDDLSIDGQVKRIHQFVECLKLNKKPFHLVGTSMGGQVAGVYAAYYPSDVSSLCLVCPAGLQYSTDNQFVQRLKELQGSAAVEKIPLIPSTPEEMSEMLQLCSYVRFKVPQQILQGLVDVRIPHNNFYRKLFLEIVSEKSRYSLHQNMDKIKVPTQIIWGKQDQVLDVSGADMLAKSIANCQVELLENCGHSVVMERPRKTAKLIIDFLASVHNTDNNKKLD
Put plainly: Inhibition of human ABHD6 expressed in […] cells using 2-AG as substrate assessed as glycerol liberation at 1 uM preincubated for 30 mins followed by 2-AG addition measured for 90 mins by fluorescent glycerol assay relative to control. The format is cell-based. Set-up: scale not given: the % may be the effect or the level left. The essentials: as §2

Test [10] deals with Cannabinoid receptor 2 (Homo sapiens) (UniProt P34972). Put plainly: Antagonist activity at human CBR2 assessed as [35S]GTPgammaS binding at 10 uM by […] assay relative to control. It counts as functional. Set-up: scale not given: the % may be the effect or the level left.
The target in test [11] is Cannabinoid receptor 1 (Homo sapiens) (UniProt P21554). Nature of the test: Agonist activity at CBR1 (unknown origin) assessed as [35S]GTPgammaS binding at 10 uM by […] assay relative to control. It counts as functional.
Test [12] addresses T1, G-protein coupled receptor 55. Put plainly: Agonist activity at human GPR55 expressed in HEK293 cells assessed as calcium signalling at 10 uM by fura 2-based digital epifluorescence microscopy. The format is functional, cell-based.
Test [13] has as its target T5, Monoacylglycerol lipase ABHD6 (Homo sapiens). Nature of the test: Inhibition of human ABHD6 expressed in […] cells using 2-AG as substrate assessed as glycerol liberation at 10 uM preincubated for 30 mins followed by 2-AG addition measured for 90 mins by fluorescent glycerol assay relative to control. It counts as cell-based. The arrangement: scale not given: the % may be the effect or the level left. The essentials: as §2

Test [14] has as its target T3, Lysophosphatidylserine lipase ABHD12 (Homo sapiens). Nature of the test: Inhibition of human ABHD12 expressed in […] cells using 2-AG as substrate assessed as glycerol liberation at 10 uM preincubated for 30 mins followed by 2-AG addition measured for 90 mins by fluorescent glycerol assay relative to control. It counts as cell-based. The arrangement: scale not given: the % may be the effect or the level left. The gist of the method: as §2

pEC50: −log10 of the molar value. Calls of active or inactive are those of the source. The calls are words filed in the database; no cut-off is given here. Where only a bound is given, the exact number is not on record here.

The term pEC50 denotes the EC50 on a negative log10 scale, so that one unit is a factor of ten.

Cannabinoid receptor 2 (Homo sapiens), sequence (P34972 whole entry): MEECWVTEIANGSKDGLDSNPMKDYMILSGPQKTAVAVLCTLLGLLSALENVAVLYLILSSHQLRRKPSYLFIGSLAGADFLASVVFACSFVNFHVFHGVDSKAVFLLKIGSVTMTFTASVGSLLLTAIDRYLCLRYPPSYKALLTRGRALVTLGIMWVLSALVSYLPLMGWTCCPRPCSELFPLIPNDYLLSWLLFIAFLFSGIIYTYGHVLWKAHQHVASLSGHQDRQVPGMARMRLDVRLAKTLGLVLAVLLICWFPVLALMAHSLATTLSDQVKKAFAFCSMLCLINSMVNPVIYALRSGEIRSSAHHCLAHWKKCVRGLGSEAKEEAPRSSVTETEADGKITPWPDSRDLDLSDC
T1 sequence (Q9Y2T6 whole entry): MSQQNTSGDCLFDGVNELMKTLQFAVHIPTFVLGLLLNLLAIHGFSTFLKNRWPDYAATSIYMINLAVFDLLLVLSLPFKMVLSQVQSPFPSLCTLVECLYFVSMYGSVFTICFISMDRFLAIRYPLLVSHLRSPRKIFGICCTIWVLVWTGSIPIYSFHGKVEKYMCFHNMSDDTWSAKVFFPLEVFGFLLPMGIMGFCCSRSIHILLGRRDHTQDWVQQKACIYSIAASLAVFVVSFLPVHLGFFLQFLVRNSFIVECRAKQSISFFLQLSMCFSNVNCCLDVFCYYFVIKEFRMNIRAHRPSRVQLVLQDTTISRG
Cannabinoid receptor 1 (Homo sapiens), sequence (P21554 whole entry): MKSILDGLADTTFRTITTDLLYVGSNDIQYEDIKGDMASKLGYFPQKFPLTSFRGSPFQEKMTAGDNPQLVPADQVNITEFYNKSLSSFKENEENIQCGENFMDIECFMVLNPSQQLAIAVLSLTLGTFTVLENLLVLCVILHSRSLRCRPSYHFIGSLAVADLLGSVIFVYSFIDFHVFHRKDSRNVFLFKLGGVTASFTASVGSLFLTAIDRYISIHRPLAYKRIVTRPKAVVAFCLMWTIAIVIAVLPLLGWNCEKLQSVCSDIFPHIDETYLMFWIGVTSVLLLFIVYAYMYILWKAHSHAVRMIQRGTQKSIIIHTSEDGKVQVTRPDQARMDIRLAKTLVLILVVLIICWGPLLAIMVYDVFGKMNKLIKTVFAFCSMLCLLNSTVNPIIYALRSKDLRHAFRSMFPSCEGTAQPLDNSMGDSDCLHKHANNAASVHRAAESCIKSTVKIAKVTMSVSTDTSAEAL

Take `O=C(NC(=S)Nc1ccc(S(=O)(=O)NCc2ccc(F)cc2)cc1)c1ccc(-c2ccccc2)cc1`: the Activity in test [1] is 91%; in [2] it was 185%; in [3], 87%; in test [5], 100%; in test [6], 96%; in test [7], 266%. Besides, the Activity in test [8] turned out to be 98%; in test [9] it was 95%; in test [10], 88%; in [11], 99%. Also, the pEC50 in [4] is 8.70.
Turning to `O=C(NC(=S)Nc1ccc(S(=O)(=O)NCCc2c[nH]c3ccccc23)cc1)c1ccc(-c2ccccc2)cc1`, the Activity came out at 94% in test [1]; 90% in [2]; 96% in test [3]; 85% in test [5]; 101% in test [6]; 132% in test [7]. For the same compound, the Activity came out at 102% in [8], 99% in [9], 106% in test [10] and 103% in [11]. In addition, the result in [12] was inactive.
Consider `C=CCNS(=O)(=O)c1ccc(NC(=S)NC(=O)c2ccc(-c3ccccc3)cc2)cc1`, for which the Activity stood at 94% in test [1]; 194% in test [2]; 87% in [3]; 78% in test [5]; 100% in test [6]; 285% in test [7]. The Activity worked out at 96% in test [8], 99% in test [9], 81% in test [10] and 127% in test [11]. The pEC50 in test [4] was 7.71.
With `O=C(NCCc1ccccc1)c1ccc(NC(=S)NC(=O)c2ccc(-c3ccccc3)cc2)cc1`, the Activity was found to be 99% in test [1]; 68% in test [2]; 99% in [3]; 85% in [5]; 98% in test [6]; 99% in [7]. In addition, the Activity in [8] worked out at 101%; in test [9], 96%; in test [10], 103%; in test [11], 98%. Moreover, in test [4], the pEC50 is less than 5.00.
Take `COc1ccc(CNS(=O)(=O)c2ccc(NC(=S)NC(=O)c3ccc(-c4ccccc4)cc3)cc2)cc1`: the Activity was 99% in [1]; 157% in test [2]; 103% in test [3]; 94% in test [5]; 100% in test [6]; 230% in [7]. Moreover, the Activity amounted to 105% in test [8], 101% in [9], 101% in test [10] and 101% in [11]. For the same compound, in [4], the pEC50 was 8.11.
On to `O=C(NCc1ccccc1)c1ccc(NC(=S)NC(=O)c2ccc(-c3ccccc3)cc2)cc1`, for which the Activity was 91% in [1]; 67% in test [2]; 111% in test [3]; 83% in [5]; 100% in test [6]; 100% in test [7]. For the same compound, the Activity was 103% in test [8], 96% in [9], 88% in [10] and 116% in test [11]. Further, the pEC50 in [4] is less than 5.00.
With `O=C(NC(=S)Nc1ccc(S(=O)(=O)NCCc2ccccc2)cc1)c1ccc(-c2ccccc2)cc1`, the Activity in test [1] is 91%; in [2] it was 117%; in [3] it was 94%; in test [5], 94%; in test [6], 101%; in [7], 173%. For the same compound, the Activity was determined as 99% in test [8], 99% in test [9], 103% in test [10] and 103% in [11]. Moreover, the pEC50 in test [4] was 7.41.
In the case of `CC(C)CNS(=O)(=O)c1ccc(NC(=S)NC(=O)c2ccc(-c3ccccc3)cc2)cc1`, the Activity was 93% in test [1]; 165% in test [2]; 85% in test [3]; 105% in test [5]; 95% in test [6]; 59% in [13]. For the same compound, the Activity in [7] is 242%; in [8] it was 107%; in [9], 106%; in [10] it was 86%; in test [14] it was 65%; in test [11], 119%. Further, the pEC50 in test [4] is 7.51.
Regarding `Cc1ccc(CNS(=O)(=O)c2ccc(NC(=S)NC(=O)c3ccc(-c4ccccc4)cc3)cc2)cc1`, the Activity in test [1] stood at 102%; in [2], 148%; in [3], 118%; in test [5], 94%; in test [6], 103%; in [7], 220%. Besides, the Activity in test [8] came out at 100%; in test [9] it was 100%; in test [10], 103%; in test [11], 105%. For the same compound, in test [4], the pEC50 is 7.91.

(Values after ChEMBL document CHEMBL3745614, “Potent and selective N-(4-sulfamoylphenyl)thiourea-based GPR55 agonists” (Eur J Med Chem, 2016).)
